In ChEMBL document CHEMBL5338802, “To Fold or Not to Fold: Diastereomeric Optimization of an α-Helical Antimicrobial Peptide” (J Med Chem, 2023):
≈ marks a conversion by molar mass, not a printed value. Calls of active or inactive are those of the source. The calls are words filed in the database; no cut-off is given here. Non-standard residues stand in square brackets, D forms with d. Residues, ends and D or L forms follow the SMILES beside them.

Key:
Staphylococcus aureus = assay: Antimicrobial activity against methicillin-resistant Staphylococcus aureus COL assessed as microbial growth inhibition incubated for 16 to 20 hrs by MTT assay; assay type: functional; conditions: time 16-20 hrs
How it was run: (§1)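 Broth microdilution in Mueller–Hinton broth pH 7.4. Overnight LB colony culture diluted to OD600 0.022; roughly 5 × 10^5 CFU final inoculum. Static incubation at 37 °C for 16–20 h, then MTT added at room temperature. MIC is the lowest concentration with no visible growth, read by eye. Two independent duplicates.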

Escherichia coli = assay: Antimicrobial activity against Escherichia coli W3110 assessed as microbial growth inhibition incubated for 16 to 20 hrs by broth microdilution method; assay type: functional; conditions: time 16-20 hrs
How it was run: (§2)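 Broth microdilution in MH broth, pH 7.4. An overnight LB colony culture (37 °C, 180 rpm) was diluted to OD600 0.022, giving about 5 × 10^5 CFU per well. MTT was then added, and MIC was read by eye as the lowest concentration without visible growth. Two independent duplicates were run.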

Cell membrane = assay: Induction of membrane disruption in bacterial membrane mimic EYPG vesicles assessed as carboxyfluorescein leakage at 10 ug/ml measured after 240 secs by fluorescence based assay; assay type: subcellular; conditions: dose 10.0 µg/ml, time 240.0 sec
Erythrocyte = assay: Hemolytic activity in human RBC incubated for 4 hrs by visual analysis; assay type: toxicity, cell-based
Klebsiella pneumoniae = assay: Antimicrobial activity against Klebsiella pneumoniae NCTC418 assessed as microbial growth inhibition incubated for 16 to 20 hrs by broth microdilution method; assay type: functional; conditions: time 16-20 hrs; how it was run: as §1
Acinetobacter baumannii = assay: Antimicrobial growth against Acinetobacter baumannii ATCC 19606 assessed as microbial growth inhibition incubated for 16 to 20 hrs by broth microdilution method; assay type: functional; conditions: time 16-20 hrs; how it was run: as §2
[1] = Induction of membrane disruption in eukaryotic inner membrane mimic EYPC vesicles assessed as carboxyfluorescein leakage at 10 ug/ml measured after 240 secs by fluorescence based assay; assay type: cell membranes; conditions: dose 10.0 µg/ml, time 240.0 sec
Pseudomonas aeruginosa [2] = assay: Antimicrobial activity against Pseudomonas aeruginosa PAO1 assessed as microbial growth inhibition incubated for 16 to 20 hrs by broth microdilution method; assay type: functional; conditions: time 16-20 hrs; how it was run: as §2
Burkholderia cenocepacia = assay: Antimicrobial activity against multidrug-resistant Burkholderia cenocepacia assessed as microbial growth inhibition incubated for 16 to 20 hrs by broth microdilution method; assay type: functional; conditions: time 16-20 hrs
How it was run: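 Broth microdilution in Mueller–Hinton broth pH 7.4. Peptides serially diluted 1/2 from 2 mg/mL water stocks over 0.5–64 μg/mL. Overnight LB colony culture diluted to OD600 0.022; roughly 5 × 10^5 CFU final inoculum. Static incubation at 37 °C for 16–20 h, then MTT added at room temperature. MIC is the lowest concentration with no visible growth, read by eye. Two independent duplicates.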

[3] = Proteolytic stability in human serum assessed as drug degradation at 200 uM incubated for 10 mins by RP-HPLC analysis; assay type: ADME, cell-free
Pseudomonas aeruginosa [4] = assay: Antimicrobial activity against Pseudomonas aeruginosa PAO1 assessed as bacterial killing at 8 ug/ml measured after 1 hr by time-kill assay; assay type: functional, organism-based; conditions: dose 8.0 µg/ml
How it was run: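 P. aeruginosa PAO1 from an overnight LB culture was diluted to 2 × 10^6 CFU/mL in MH, pH 7.4, then mixed 1:1 with peptide in MH and incubated at 37 °C with shaking at 180 rpm. Survivors were counted by plating 10-fold dilutions on LB agar at 0–6 h (37 °C, 10 h). Done in triplicate.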

HEK293 = assay: Cytotoxicity against HEK293 cells assessed as reduction in cell viability at 0 to 200 uM incubated for 24 hrs by Alamar blue assay; assay type: toxicity, cell-based; conditions: human, hek293, 24 h, dose 0-200 µM
How it was run: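 HEK293 cells were kept in DMEM with 10% FBS and penicillin/streptomycin, seeded at 4000 cells/well the day before, then exposed to peptide at 0–200 μM for 24 h at 37 °C, 5% CO2. Viability was read with 10% AlamarBlue for 3–5 h (ex 560/em 590 nm), normalized to untreated cells.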

Compound	MIC (Staphylococcus aureus)	MHC (Erythrocyte)	MIC (Klebsiella pneumoniae)	MIC (Pseudomonas aeruginosa [2])	MIC (Burkholderia cenocepacia)	other results
CC[C@H](C)[C@H](NC(=O)[C@@H](NC(=O)[C@@H](NC(=O)[C@@H](CCCNC(=N)N)NC(=O)[C@@H](NC(=O)[C@@H](NC(=O)[C@@H](CCCNC(=N)N)NC(=O)[C@@H](NC(=O)[C@@H](NC(=O)[C@@H](CCCNC(=N)N)NC(=O)[C@H](N)CCCNC(=N)N)[C@@H](C)CC)[C@@H](C)CC)[C@@H](C)CC)[C@@H](C)CC)[C@@H](C)CC)[C@@H](C)CC)C(N)=O (H-[dR][dR]II[dR]II[dR]III-NH2)	8 µg/mL (≈ 5.58 µM)	250 µg/mL	32 µg/mL (≈ 22.3 µM)	4 µg/mL (≈ 2.79 µM)	–	MIC (Escherichia coli): 8 µg/mL (≈ 5.58 µM); Activity (Cell membrane): 98%; MIC (Acinetobacter baumannii): 8 µg/mL (≈ 5.58 µM); Activity [1]: 8%
CC(C)C[C@H](NC(=O)[C@H](CC(C)C)NC(=O)[C@H](CC(C)C)NC(=O)[C@H](CCCCN)NC(=O)[C@H](CC(C)C)NC(=O)[C@H](CC(C)C)NC(=O)[C@H](CCCCN)NC(=O)[C@H](CC(C)C)NC(=O)[C@H](CC(C)C)NC(=O)[C@@H](CCCCN)NC(=O)[C@H](N)CCCCN)C(N)=O	–	< 15.6 µg/mL	–	–	> 64 µg/mL	–
H-RRIIRIIRIII-NH2	16 µg/mL	62.5 µg/mL	16 µg/mL	64 µg/mL	–	MIC (Escherichia coli): 16 µg/mL; Activity (Cell membrane): 99%; MIC (Acinetobacter baumannii): 8 µg/mL; Activity [1]: 39%
H-KKIIKIIKIII-NH2	> 64 µg/mL	62.5 µg/mL	> 64 µg/mL	> 64 µg/mL	–	–
H-KKLLKLLKLLLKKLLKLLKLLL-NH2	> 64 µg/mL	< 15.6 µg/mL	> 64 µg/mL	> 64 µg/mL	–	MIC (Escherichia coli): > 64 µg/mL; MIC (Acinetobacter baumannii): > 64 µg/mL
H-RRLLRLLRLLL-NH2	–	15.6 µg/mL	–	8 µg/mL	–	Activity (Cell membrane): 30%; Activity [1]: 99%
CC[C@H](C)[C@H](NC(=O)[C@@H](NC(=O)[C@@H](NC(=O)[C@@H](CCCCN)NC(=O)[C@@H](NC(=O)[C@@H](NC(=O)[C@@H](CCCCN)NC(=O)[C@@H](NC(=O)[C@@H](NC(=O)[C@@H](CCCCN)NC(=O)[C@H](N)CCCCN)[C@@H](C)CC)[C@@H](C)CC)[C@@H](C)CC)[C@@H](C)CC)[C@@H](C)CC)[C@@H](C)CC)C(N)=O (H-[dK][dK]II[dK]II[dK]III-NH2)	> 64 µg/mL	125 µg/mL	> 64 µg/mL	–	–	–
CC(C)C[C@H](NC(=O)[C@H](CC(C)C)NC(=O)[C@H](CC(C)C)NC(=O)[C@H](CCCCN)NC(=O)[C@@H](CC(C)C)NC(=O)[C@H](CC(C)C)NC(=O)[C@H](CCCCN)NC(=O)[C@@H](CC(C)C)NC(=O)[C@@H](CC(C)C)NC(=O)[C@@H](CCCCN)NC(=O)[C@@H](N)CCCCN)C(N)=O	–	62.5 µg/mL	–	–	> 64 µg/mL	–
CC(C)C[C@@H](NC(=O)[C@@H](CC(C)C)NC(=O)[C@@H](CC(C)C)NC(=O)[C@H](CCCCN)NC(=O)[C@@H](CC(C)C)NC(=O)[C@@H](CC(C)C)NC(=O)[C@H](CCCCN)NC(=O)[C@@H](CC(C)C)NC(=O)[C@@H](CC(C)C)NC(=O)[C@H](CCCCN)NC(=O)[C@@H](N)CCCCN)C(N)=O	–	250 µg/mL	–	–	–	Stability [3]: Unstable
CC(C)C[C@H](NC(=O)[C@H](CCCCN)NC(=O)[C@H](N)CCCCN)C(=O)N[C@@H](CC(C)C)C(=O)N[C@@H](CCCCN)C(=O)N[C@@H](CC(C)C)C(=O)N[C@@H](CC(C)C)C(=O)N[C@@H](CCCCN)C(=O)N[C@@H](CC(C)C)C(=O)N[C@@H](CC(C)C)C(=O)N[C@H](CC(C)C)C(N)=O	–	62.5 µg/mL	–	–	–	Activity (Pseudomonas aeruginosa [4]): Active
CC(C)C[C@H](NC(=O)[C@H](CC(C)C)NC(=O)[C@H](CC(C)C)NC(=O)[C@H](CCCCN)NC(=O)[C@H](CC(C)C)NC(=O)[C@H](CC(C)C)NC(=O)[C@H](CCCCN)NC(=O)[C@H](CC(C)C)NC(=O)[C@H](CC(C)C)NC(=O)[C@H](CCCCN)NC(=O)[C@@H](N)CCCCN)C(N)=O	–	125 µg/mL	–	–	–	Activity (HEK293): Non-Toxic
CC(C)C[C@H](NC(=O)[C@H](CC(C)C)NC(=O)[C@H](CC(C)C)NC(=O)[C@@H](CCCCN)NC(=O)[C@H](CC(C)C)NC(=O)[C@H](CC(C)C)NC(=O)[C@@H](CCCCN)NC(=O)[C@H](CC(C)C)NC(=O)[C@H](CC(C)C)NC(=O)[C@@H](CCCCN)NC(=O)[C@@H](CCCCN)NC(=O)[C@H](CC(C)C)NC(=O)[C@H](CC(C)C)NC(=O)[C@H](CC(C)C)NC(=O)[C@@H](CCCCN)NC(=O)[C@H](CC(C)C)NC(=O)[C@H](CC(C)C)NC(=O)[C@@H](CCCCN)NC(=O)[C@H](CC(C)C)NC(=O)[C@H](CC(C)C)NC(=O)[C@@H](CCCCN)NC(=O)[C@H](N)CCCCN)C(N)=O (H-[dK][dK]LL[dK]LL[dK]LLL[dK][dK]LL[dK]LL[dK]LLL-NH2)	> 64 µg/mL	< 15.6 µg/mL	> 64 µg/mL	> 64 µg/mL	–	MIC (Acinetobacter baumannii): > 64 µg/mL
CC(C)C[C@H](NC(=O)[C@H](CC(C)C)NC(=O)[C@H](CC(C)C)NC(=O)[C@H](CCCCN)NC(=O)[C@H](CC(C)C)NC(=O)[C@H](CC(C)C)NC(=O)[C@H](CCCCN)NC(=O)[C@@H](CC(C)C)NC(=O)[C@@H](CC(C)C)NC(=O)[C@@H](CCCCN)NC(=O)[C@@H](N)CCCCN)C(N)=O	–	< 15.6 µg/mL	–	–	> 64 µg/mL	–
CC(C)C[C@H](NC(=O)[C@H](CC(C)C)NC(=O)[C@H](CC(C)C)NC(=O)[C@H](CCCCN)NC(=O)[C@H](CC(C)C)NC(=O)[C@H](CC(C)C)NC(=O)[C@H](CCCCN)NC(=O)[C@H](CC(C)C)NC(=O)[C@H](CC(C)C)NC(=O)[C@@H](CCCCN)NC(=O)[C@@H](N)CCCCN)C(N)=O	–	< 15.6 µg/mL	–	–	> 64 µg/mL	–
CC(C)C[C@H](NC(=O)[C@H](CCCCN)NC(=O)[C@H](N)CCCCN)C(=O)N[C@@H](CC(C)C)C(=O)N[C@H](CCCCN)C(=O)N[C@H](CC(C)C)C(=O)N[C@H](CC(C)C)C(=O)N[C@@H](CCCCN)C(=O)N[C@@H](CC(C)C)C(=O)N[C@@H](CC(C)C)C(=O)N[C@H](CC(C)C)C(N)=O	–	1000 µg/mL	–	–	–	Activity [1]: 3%
CC(C)C[C@H](NC(=O)[C@H](CC(C)C)NC(=O)[C@H](CC(C)C)NC(=O)[C@H](CCCCN)NC(=O)[C@H](CC(C)C)NC(=O)[C@H](CC(C)C)NC(=O)[C@H](CCCCN)NC(=O)[C@@H](CC(C)C)NC(=O)[C@H](CC(C)C)NC(=O)[C@@H](CCCCN)NC(=O)[C@@H](N)CCCCN)C(N)=O	–	< 15.6 µg/mL	–	–	> 64 µg/mL	–
CC(C)C[C@H](NC(=O)[C@H](CC(C)C)NC(=O)[C@H](CCCCN)NC(=O)[C@H](CC(C)C)NC(=O)[C@H](CC(C)C)NC(=O)[C@@H](CCCCN)NC(=O)[C@H](N)CCCCN)C(=O)N[C@@H](CCCCN)C(=O)N[C@@H](CC(C)C)C(=O)N[C@@H](CC(C)C)C(=O)N[C@H](CC(C)C)C(N)=O	–	125 µg/mL	–	–	> 64 µg/mL	Activity (Pseudomonas aeruginosa [4]): Active
CC(C)C[C@H](NC(=O)[C@H](CC(C)C)NC(=O)[C@H](CC(C)C)NC(=O)[C@@H](CCCNC(=N)N)NC(=O)[C@H](CC(C)C)NC(=O)[C@H](CC(C)C)NC(=O)[C@@H](CCCNC(=N)N)NC(=O)[C@H](CC(C)C)NC(=O)[C@H](CC(C)C)NC(=O)[C@@H](CCCNC(=N)N)NC(=O)[C@H](N)CCCNC(=N)N)C(N)=O (H-[dR][dR]LL[dR]LL[dR]LLL-NH2)	2 µg/mL (≈ 1.39 µM)	125 µg/mL	–	–	–	–
